In ChEMBL document CHEMBL2029337, “Synthesis and antimicrobial activities of structurally novel S,S'-bis(heterosubstituted) disulfides” (Bioorg Med Chem Lett, 2012):
Converted amounts (≈) assume the structure as drawn. The source made the active and inactive calls. No cut-off for these calls is given here.

Legend:
Staphylococcus aureus [1] = assay: Antibacterial activity against methicillin-susceptible Staphylococcus aureus ATCC 25923 assessed as reduction in bacterial counts at 4 ug/mL after overnight incubation […] (reference value: 7.60 x 10^8 cfu/mL); assay type: functional
How it was run: (§1)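 Viability count assay against S. aureus ATCC 25923. All tubes started at 10⁵ cfu/mL, and viable bacteria were counted before and after incubation with disulfide at the line's concentration. Tubes without disulfide served as the growth reference. Performed in triplicate.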

Staphylococcus aureus [2] = assay: Antibacterial activity against methicillin-resistant Staphylococcus aureus ATCC 43300 assessed as growth inhibition at 50 ug after 24 hrs by agar-diffusion assay in presence of iPrSSiPr; assay type: functional, organism-based
How it was run: (§2)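 Kirby-Bauer well diffusion on an MRSA lawn (0.5 McFarland suspension swabbed onto tryptic soy agar). Four test agents sat in wells equidistant from a centre well holding 1 mg of additive in DMSO; a DMSO-only centre well served as vehicle control. After overnight incubation at 37 °C, the inhibition zones were examined for size or shape change.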

Escherichia coli = assay: Antibacterial activity against Escherichia coli K-12 […] by agar dilution method; assay type: functional, organism-based
Staphylococcus aureus [3] = assay: Antibacterial activity against methicillin-susceptible Staphylococcus aureus ATCC 25923 assessed as reduction in bacterial counts at 2 ug/mL after overnight incubation […] (reference value: 7.60 x 10^8 cfu/mL); assay type: functional; how it was run: as §1
Staphylococcus aureus [4] = assay: Antibacterial activity against methicillin-resistant Staphylococcus aureus ATCC 43300 assessed as growth inhibition at 50 ug after 24 hrs by agar-diffusion assay in presence of GSH; assay type: functional, organism-based; how it was run: as §2
Staphylococcus aureus [5] = assay: Membrane disrupting activity in methicillin-resistant Staphylococcus aureus ATCC 43300 by scanning electron microscopy; assay type: functional, organism-based
How it was run: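 Scanning electron microscopy of MRSA cells before and after disulfide treatment during Kirby-Bauer agar diffusion experiments, assessing external cell morphology and cell-wall integrity.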

[6] = Cytotoxicity against bovine primary aortic endothelial cells at 20 ug/mL after 48 hrs by MTT assay; assay type: cell-based, Bos taurus; conditions: cattle, endothelial cell
How it was run: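 Primary bovine aortic endothelial cells were kept in EBM-2 with 10% FBS and penicillin/streptomycin at 37 °C under 5% CO₂. Cells were trypsinized, counted and plated in 96-well dishes, then treated for 48 h. MTT was added and formazan dissolved in DMSO; absorbance was read at 540 nm with 660 nm background. Viability is expressed as percent of untreated control.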

Staphylococcus aureus [7] = assay: Antibacterial activity against methicillin-resistant Staphylococcus aureus ATCC 43300 assessed as growth inhibition at 50 ug after 24 hrs by agar-diffusion assay in presence of glycine; assay type: functional, organism-based; how it was run: as §2
Staphylococcus aureus [8] = assay: Antibacterial activity against methicillin-resistant Staphylococcus aureus ATCC 43300 assessed as reduction in bacterial counts at 2 ug/mL after overnight incubation by […] (reference value: 4.02 x 10^8 cfu/mL); assay type: functional
Staphylococcus aureus [9] = assay: Antibacterial activity against methicillin-resistant Staphylococcus aureus ATCC 43300 assessed as growth inhibition at 50 ug after 24 hrs by agar-diffusion assay in presence of valine; assay type: functional, organism-based; how it was run: as §2
Staphylococcus aureus [10] = assay: Antibacterial activity against methicillin-resistant Staphylococcus aureus ATCC 43300 assessed as growth inhibition at 50 ug after 24 hrs by agar-diffusion assay in presence of lysine; assay type: functional, organism-based; how it was run: as §2
Staphylococcus aureus [11] = assay: Antibacterial activity against methicillin-resistant Staphylococcus aureus ATCC 43300 […] by agar dilution method; assay type: functional
Candida albicans = assay: Antifungal activity against Candida albicans assessed as reduction in viability by trypan blue staining; assay type: functional
How it was run: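 C. albicans was exposed in YNB to a 1, 0.5, 0.25 and 0.125 series, following the NCCLS fungal protocol. Non-viable cells were stained with trypan blue and counted in a cell-counting chamber under a microscope at 40X. Controls were untreated cells in YNB and cells heat-killed in PBS (boiled 5 min).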

Bartonella sp. = assay: Antibacterial activity against Bartonella ssp. […] by agar dilution method; assay type: functional
Staphylococcus aureus [12] = assay: Antibacterial activity against methicillin-resistant Staphylococcus aureus ATCC 43300 assessed as reduction in bacterial counts at 4 ug/mL after overnight incubation by […] (reference value: 4.02 x 10^8 cfu/mL); assay type: functional
Staphylococcus aureus [13] = assay: Antibacterial activity against methicillin-susceptible Staphylococcus aureus ATCC 25923 […] by agar dilution method; assay type: functional
Staphylococcus aureus [14] = assay: Antibacterial activity against methicillin-resistant Staphylococcus aureus ATCC 43300 assessed as growth inhibition at 50 ug after 24 hrs by agar-diffusion assay in presence of cystine; assay type: functional, organism-based
Staphylococcus aureus [15] = assay: Antibacterial activity against methicillin-resistant Staphylococcus aureus ATCC 43300 assessed as growth inhibition at 1 mg after 24 hrs by agar-diffusion assay; assay type: functional, organism-based; how it was run: as §2
Staphylococcus aureus [16] = assay: Antibacterial activity against methicillin-resistant Staphylococcus aureus ATCC 43300 assessed as growth inhibition at 50 ug after 24 hrs by agar-diffusion assay in presence of PPh3; assay type: functional, organism-based; how it was run: as §2
[17] = Antibacterial activity against Francisella tularensis subspecies holarctica LVS after 48 hrs by broth dilution method; assay type: functional, Francisella tularensis subsp. holarctica LVS
Staphylococcus aureus [18] = assay: Antibacterial activity against methicillin-resistant Staphylococcus aureus ATCC 43300 assessed as growth inhibition at 50 ug after 24 hrs by agar-diffusion assay in presence of CoA; assay type: functional, organism-based; how it was run: as §2

For `CC(C)OSSOC(C)C`, the Activity (Staphylococcus aureus [1]) was 2.04 ×10³ CFU/ml, the “growth inhibition (GI)” value (Staphylococcus aureus [2]) was “Active” and the Activity (Escherichia coli) was “inactive”. The Activity (Staphylococcus aureus [3]) was 3.86 ×10⁴ CFU/ml, the “growth inhibition (GI)” value (Staphylococcus aureus [4]) was “inactive” and the Activity (Staphylococcus aureus [5]) was “inactive”. The Activity [6] was “Non-toxic”, the “growth inhibition (GI)” value (Staphylococcus aureus [7]) was “Active” and the Activity (Staphylococcus aureus [8]) was >1.2 ×10⁶ CFU/ml. The “growth inhibition (GI)” value (Staphylococcus aureus [9]) was “Active”, the “growth inhibition (GI)” value (Staphylococcus aureus [10]) was “Active” and the MIC (Staphylococcus aureus [11]) was 0.5 µg/mL (≈ 2.74 µM). The MIC (Candida albicans) was 0.5 µg/mL (≈ 2.74 µM), the Activity (Bartonella sp.) was “inactive” and the Activity (Staphylococcus aureus [12]) was 2.88 ×10³ CFU/ml. The MIC (Staphylococcus aureus [13]) was 1 µg/mL (≈ 5.49 µM), the “growth inhibition (GI)” value (Staphylococcus aureus [14]) was “inactive” and the “growth inhibition (GI)” value (Staphylococcus aureus [15]) was “Active”. For the same molecule, the “growth inhibition (GI)” value (Staphylococcus aureus [16]) was “Active”, the MIC [17] was 4 µg/mL (≈ 21.9 µM) and the “growth inhibition (GI)” value (Staphylococcus aureus [18]) was “inactive”.
